# According to ChEMBL document CHEMBL1141128, “Structure-activity relationship study on a simple cationic peptide motif for cellular delivery of antisense peptide nucleic acid” (J Med Chem, 2005):
# Starred links: 1 amine or outer side, 2 acyl side, 3 side chain; linkers in the order of their positions; H or OH if unused. Non-standard residues stand in square brackets, D forms with d. Residues, ends and D or L forms follow the SMILES beside them. Lys(Me2) = CN(C)CCCC[C@H](N)C(=O)O; hArg = N=C(N)NCCCC[C@H](N)C(=O)O; X1 = NCCCC(CC(=O)[*:2])N[*:1]
# What was measured:
# [1] = Average tissue concentration of conjugate at a dose of 3 mg/Kg in BALB/c mice large intestine when given i.v. measured after 24 h; n=3; type: ADME, tissue-based; conditions: mouse, in vivo, iv
# [2] = Average tissue concentration of conjugate at a dose of 3 mg/Kg in BALB/c mice injection site when given s.c. measured after 24 h; n=3; type: ADME; conditions: mouse, in vivo, sc
# [3] = Average tissue concentration of conjugate at a dose of 3 mg/Kg in BALB/c mice testes when given s.c. measured after 24 h; n=3; type: ADME, tissue-based, Testis; conditions: mouse, in vivo, sc
# [4] = Average tissue concentration of conjugate at a dose of 3 mg/Kg in BALB/c mice skin when given s.c. measured after 24 h; n=3; type: ADME; conditions: mouse, in vivo, sc
# [5] = Average tissue concentration of conjugate at a dose of 3 mg/Kg in BALB/c mice skeletal muscle when given s.c. measured after 24 h; n=3; type: ADME, tissue-based; conditions: mouse, in vivo, sc
# [6] = Average tissue concentration of conjugate at a dose of 3 mg/Kg in BALB/c mice MLN when given s.c. measured after 24 h; n=3; type: ADME; conditions: mouse, in vivo, sc
# [7] = tested on: CD40 mRNA; experiment: […] CD40 expression in BCL1 cells treated with 10 uM peptide nucleic acid (PNA)conjugate; n=3; type: functional, cell-based; conditions: Mus musculus
# Procedure, shortened: (§1)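 Mouse BCL1 cells in DMEM with 10% FBS, given conjugate at 1, 3 or 10 μM by free uptake (no transfection agent) for 3 days. Cells trypsinised and stained 1 h with FITC anti-CD40 (HM40-3) or isotype control, then surface CD40 read by flow cytometry. Results are % untreated control, mean ± SD, n = 3.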
# [8] = Average tissue concentration of conjugate at a dose of 3 mg/Kg in BALB/c mice kidney when given s.c. measured after 24 h; n=3; type: ADME; conditions: mouse, in vivo, sc
# [9] = Average tissue concentration of conjugate at a dose of 3 mg/Kg in BALB/c mice small intestine when given i.v. measured after 24 h; n=3; type: ADME, tissue-based; conditions: mouse, in vivo, iv
# [10] = Average tissue concentration of conjugate at a dose of 3 mg/Kg in BALB/c mice heart when given s.c. measured after 24 h; n=3; type: ADME, tissue-based; conditions: mouse, in vivo, sc
# [11] = Average tissue concentration of conjugate at a dose of 3 mg/Kg in BALB/c mice heart when given i.v. measured after 24 h; n=3; type: ADME, tissue-based; conditions: mouse, in vivo, iv
# [12] = Average tissue concentration of conjugate at a dose of 3 mg/Kg in BALB/c mice spleen when given s.c. measured after 24 h; n=3; type: ADME, tissue-based; conditions: mouse, in vivo, sc
# [13] = Average tissue concentration of conjugate at a dose of 3 mg/Kg in BALB/c mice pancreas when given i.v. measured after 24 h; n=3; type: ADME; conditions: mouse, in vivo, iv
# [14] = Half-life of the conjugate when treated with 10% foetal bovine serum for enzymatic stability; No degradation observed within the period of time indicated; type: ADME, Bos taurus; conditions: cattle
# Procedure, shortened: (§2)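 Conjugates at 20 μM in 10% FBS RPMI 1640 medium or 25% mouse serum (Hepes-stabilised, diluted in PBS, pH 7.1–7.4), incubated at 37 °C. Sampled to 168 h (FBS) or 48 h (serum); proteins precipitated with 10% DCA, PNA 6mer internal standard added. Analysed by C3 RP-HPLC at 60 °C; t1/2 from normalised full-length peak area versus time.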
# [15] = Average tissue concentration of conjugate at a dose of 3 mg/Kg in BALB/c mice testes when given i.v. measured after 24 h; n=3; type: ADME, tissue-based, Testis; conditions: mouse, in vivo, iv
# [16] = Average tissue concentration of conjugate at a dose of 3 mg/Kg in BALB/c mice lungs when given s.c. measured after 24 h; n=3; type: ADME; conditions: mouse, in vivo, sc
# [17] = tested on: CD40 mRNA; experiment: […] CD40 expression in BCL1 cells treated with 1 uM peptide nucleic acid (PNA)conjugate; n=3; type: functional, cell-based; conditions: Mus musculus; procedure, shortened: as §1
# [18] = Half-life of the conjugate when treated with 25% murine serum for enzymatic stability; type: ADME; conditions: mouse; procedure, shortened: as §2
# [19] = Average tissue concentration of conjugate at a dose of 3 mg/Kg in BALB/c mice pancreas when given s.c. measured after 24 h; n=3; type: ADME; conditions: mouse, in vivo, sc
# [20] = Average tissue concentration of conjugate at a dose of 3 mg/Kg in BALB/c mice liver when given i.v. measured after 24 h; n=3; type: ADME, tissue-based; conditions: mouse, in vivo, iv
# [21] = tested on: BCL1; experiment: Inhibitory concentration against BCL1 cell proliferation in WST-1 assay; type: functional, Mus musculus
# Procedure, shortened: (§3)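 BCL1 cells, 2000 per well, grown in DMEM with 10% FBS at 37 °C and 5% CO2. Exposed to conjugate for 3 days, then viable cells read by WST-1 absorbance at 450 nm. Value is the concentration at which absorbance fell below 50% of untreated control; triplicates.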
# [22] = Average tissue concentration of conjugate at a dose of 3 mg/Kg in BALB/c mice skeletal muscle when given i.v. measured after 24 h; n=3; type: ADME, tissue-based; conditions: mouse, in vivo, iv
# [23] = Average tissue concentration of conjugate at a dose of 3 mg/Kg in BALB/c mice lungs when given i.v. measured after 24 h; n=3; type: ADME; conditions: mouse, in vivo, iv
# [24] = Average tissue concentration of conjugate at a dose of 3 mg/Kg in BALB/c mice large intestine when given s.c. measured after 24 h; n=3; type: ADME, tissue-based; conditions: mouse, in vivo, sc
# [25] = Average tissue concentration of conjugate at a dose of 3 mg/Kg in BALB/c mice liver when given s.c. measured after 24 h; n=3; type: ADME, tissue-based; conditions: mouse, in vivo, sc
# [26] = Average tissue concentration of conjugate at a dose of 3 mg/Kg in BALB/c mice small intestine when given s.c. measured after 24 h; n=3; type: ADME, tissue-based; conditions: mouse, in vivo, sc
# [27] = Average tissue concentration of conjugate at a dose of 3 mg/Kg in BALB/c mice MLN when given i.v. measured after 24 h; n=3; type: ADME; conditions: mouse, in vivo, iv
# [28] = Average tissue concentration of conjugate at a dose of 3 mg/Kg in BALB/c mice spleen when given i.v. measured after 24 h; n=3; type: ADME, tissue-based; conditions: mouse, in vivo, iv
# [29] = Average tissue concentration of conjugate at a dose of 3 mg/Kg in BALB/c mice skin when given i.v. measured after 24 h; n=3; type: ADME; conditions: mouse, in vivo, iv
# [30] = Average tissue concentration of conjugate at a dose of 3 mg/Kg in BALB/c mice kidney when given i.v. measured after 24 h; n=3; type: ADME; conditions: mouse, in vivo, iv
# [31] = tested on: CD40 mRNA; experiment: […] CD40 expression in BCL1 cells treated with 3 uM peptide nucleic acid (PNA)conjugate; n=3; type: functional, cell-based; conditions: Mus musculus; procedure, shortened: as §1
# [32] = Half-life of the conjugate when treated with 10% foetal bovine serum for enzymatic stability; type: ADME, Bos taurus; conditions: cattle; procedure, shortened: as §2
# [33] = tested on: BCL1; experiment: Inhibitory concentration against BCL1 cell proliferation in WST-1 assay; Range 5-10; type: functional, Mus musculus; procedure, shortened: as §3
# [34] = Half-life of the conjugate when treated with 25% murine serum for enzymatic stability; No data available; type: ADME; conditions: mouse; procedure, shortened: as §2
compound,measurement,setting,value
NCCCC[C@@H](C=O)NC(=O)[C@H](CCCCN)NC(=O)[C@H](CCCCN)NC(=O)[C@H](CCCCN)NC(=O)[C@H](CCCCN)NC(=O)[C@H](CCCCN)NC(=O)[C@H](CCCCN)NC(=O)[C@H](CCCCN)NC(=O)[C@@H](N)CCCCN,Biodistribution,[1],2.07 ug equiv/g
same,Biodistribution,[2],20 ug equiv/g
same,Biodistribution,[3],0.23 ug equiv/g
same,Biodistribution,[4],0.75 ug equiv/g
same,Biodistribution,[5],0.2 ug equiv/g
same,Biodistribution,[6],0.76 ug equiv/g
same,UTC,[7],39% [middle of 7 runs]
same,Biodistribution,[8],11.55 ug equiv/g
same,Biodistribution,[9],1.31 ug equiv/g
same,Biodistribution,[10],0.07 ug equiv/g
same,Biodistribution,[11],0.18 ug equiv/g
same,Biodistribution,[12],1.51 ug equiv/g
same,Biodistribution,[13],0.6 ug equiv/g
same,half-life,[14],> 168 h
same,Biodistribution,[15],0.38 ug equiv/g
same,Biodistribution,[16],0.1 ug equiv/g
same,UTC,[17],88% [middle of 7 runs]
same,half-life,[18],6.7 h
same,Biodistribution,[19],0.2 ug equiv/g
same,Biodistribution,[20],11.47 ug equiv/g
same,IC50 for cell proliferation,[21],20 µM
same,Biodistribution,[22],0.29 ug equiv/g
same,Biodistribution,[23],0.22 ug equiv/g
same,Biodistribution,[24],0.31 ug equiv/g
same,Biodistribution,[25],5.44 ug equiv/g
same,Biodistribution,[26],0.26 ug equiv/g
same,Biodistribution,[27],1.94 ug equiv/g
same,Biodistribution,[28],3.68 ug equiv/g
same,Biodistribution,[29],1.25 ug equiv/g
same,Biodistribution,[30],12.74 ug equiv/g
NCCCC[C@@H](C=O)NC(=O)[C@H](CCCCN)NC(=O)[C@H](CCCCN)NC(=O)CC(CCCN)NC(=O)[C@H](CCCCN)NC(=O)[C@H](CCCCN)NC(=O)CC(CCCN)NC(=O)[C@H](CCCCN)NC(=O)[C@@H](N)CCCCN (some centres undefined) (H-KK[X1]KK[X1]KKK-aldehyde),UTC,[31],82%
same,half-life,[32],> 168 h
same,UTC,[7],61%
same,UTC,[17],98%
same,Cell viability,[33],10 µM
same,T1/2,[34],No data available
CN(C)CCCC[C@H](NC(=O)[C@H](CCCCN(C)C)NC(=O)[C@H](CCCCN)NC(=O)[C@H](CCCCN(C)C)NC(=O)[C@H](CCCCN(C)C)NC(=O)[C@H](CCCCN)NC(=O)[C@H](CCCCN(C)C)NC(=O)[C@@H](N)CCCCN(C)C)C(=O)N[C@H](C=O)CCCCN (H-[Lys(Me2)][Lys(Me2)]K[Lys(Me2)][Lys(Me2)]K[Lys(Me2)][Lys(Me2)]K-aldehyde),UTC,[31],89%
same,half-life,[32],> 168 h
same,UTC,[7],63%
same,UTC,[17],91%
same,IC50 for cell proliferation,[21],>20 µM
same,T1/2,[34],No data available
NCCCC[C@@H](C=O)NC(=O)[C@H](CCCCN)NC(=O)[C@H](CCCCN)NC(=O)[C@H](CCCCN=C(N)N)NC(=O)[C@H](CCCCN)NC(=O)[C@H](CCCCN)NC(=O)[C@H](CCCCN=C(N)N)NC(=O)[C@H](CCCCN)NC(=O)[C@@H](N)CCCCN (H-KK[hArg]KK[hArg]KKK-aldehyde),UTC,[31],75%
same,half-life,[32],> 168 h
same,UTC,[7],36%
same,UTC,[17],92%
same,IC50 for cell proliferation,[21],10 µM
same,T1/2,[34],No data available
CN(C)CCCC[C@H](NC(=O)[C@H](CCCCN)NC(=O)[C@H](CCCCN(C)C)NC(=O)[C@H](CCCCN)NC(=O)[C@H](CCCCN(C)C)NC(=O)[C@H](CCCCN)NC(=O)[C@H](CCCCN(C)C)NC(=O)[C@@H](N)CCCCN)C(=O)N[C@H](C=O)CCCCN (H-K[Lys(Me2)]K[Lys(Me2)]K[Lys(Me2)]K[Lys(Me2)]K-aldehyde),UTC,[31],89%
same,half-life,[32],> 168 h
same,UTC,[7],53%
same,UTC,[17],96%
same,IC50 for cell proliferation,[21],20 µM
same,T1/2,[34],No data available
